The source made the active and inactive calls. The rule behind the calls is not given here.
Legend:
KYSE-410 [1] = assay: Antiproliferative activity against human KYSE410 cells after 72 hrs by MTT assay; type: functional, cell-based; details: KYSE-410, 72 h
Outline: (§1)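 Cells grown as monolayers at 37 °C, 5% CO2, mycoplasma-checked, in exponential phase. Cells seeded in 96-well plates, 24 h attachment, then compound added for 72 h. MTT 0.3 mg/mL for 3 h at 37 °C, DMSO solubilization, absorbance at 570 nm. Inhibition = (1 − A/C) × 100%. IC50 from log(concentration) vs % inhibition plot; triplicate wells, SD from ≥3 independent experiments.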

KYSE-70 cell line [2] = assay: Antiproliferative activity against human KYSE-70 cells after 72 hrs by MTT assay; type: functional, cell-based; details: KYSE-70, 72 h; outline: as §1
MIA PaCa-2 [3] = assay: Inhibition of autophagy in human MIAPaCa2 cells assessed as decrease in bafilomycin-induced LC3B level at 1 to 10 uM after 24 hrs by Western blot analysis; type: functional, cell-based
Outline: (§2)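 Cells treated 24 h at indicated concentrations, with bafilomycin for induced-LC3B readouts. Lysis in RIPA with protease inhibitors, BCA protein assay, samples heated 5 min at 100 °C. Equal protein run on 15% SDS-PAGE, transferred to PVDF. Anti-LC3B primary overnight at 4 °C, GAPDH as loading control, anti-rabbit secondary, TBST washes.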

OVCAR-8 = assay: Antiproliferative activity against human OVCAR8 cells after 72 hrs by MTT assay; type: functional, cell-based; details: OVCAR-8, 72 h; outline: as §1
KYSE-410 [4] = assay: Cell cycle arrest in human KYSE410 cells assessed as accumulation at G2 phase at 5 uM after 24 to 48 hrs by propidium iodide staining based flow cytometry (reference value: 12.2%); type: functional
KYSE-410 [5] = assay: Cell cycle arrest in human KYSE410 cells assessed as accumulation at G1 phase at 5 uM after 24 to 48 hrs by propidium iodide staining based flow cytometry (reference value: 65.4%); type: functional
KYSE-410 [6] = assay: Cell cycle arrest in human KYSE410 cells assessed as accumulation at S phase at 5 uM after 24 to 48 hrs by propidium iodide staining based flow cytometry (reference value: 22.3%); type: functional
KYSE-410 [7] = assay: Cell cycle arrest in human KYSE410 cells assessed as accumulation at G1 phase at 1 uM after 24 to 48 hrs by propidium iodide staining based flow cytometry (reference value: 65.4%); type: functional
KYSE-410 [8] = assay: Cell cycle arrest in human KYSE410 cells assessed as accumulation at G2 phase at 1 uM after 24 to 48 hrs by propidium iodide staining based flow cytometry (reference value: 12.2%); type: functional
SK-OV-3 = assay: Antiproliferative activity against human SKOV3 cells after 72 hrs by MTT assay; type: functional, cell-based; details: SK-OV-3, 72 h; outline: as §1
KYSE-410 [9] = assay: Inhibition of autophagy in human KYSE410 cells assessed as decrease in bafilomycin-induced LC3B level at 1 to 10 uM after 24 hrs by Western blot analysis; type: functional, cell-based; outline: as §2
MIA PaCa-2 [10] = assay: Antiproliferative activity against human MIAPaCa2 cells after 72 hrs by MTT assay; type: functional, cell-based; details: MIA PaCa-2, 72 h; outline: as §1
KYSE-410 [11] = assay: Cell cycle arrest in human KYSE410 cells assessed as accumulation at S phase at 1 uM after 24 to 48 hrs by propidium iodide staining based flow cytometry (reference value: 22.3%); type: functional
KYSE-410 [12] = assay: Inhibition of colony formation in human KYSE410 cells at 0.4 to 30 uM after 7 days by crystal violet staining based assay; type: functional, cell-based
Outline: (§3)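 Seeding at 250 cells/well in 96-well plates, attached 24 h, then serial compound dilutions added at 37 °C. Culture continued 7 days until colonies formed. Colonies washed, stained with 2% crystal violet for 1 h, then rinsed thoroughly with water.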

KYSE-70 cell line [13] = assay: Inhibition of colony formation in human KYSE-70 cells at 0.4 to 30 uM after 7 days by crystal violet staining based assay; type: functional, cell-based; outline: as §3

SMILES | IC50 (KYSE-410 [1]) [µM] | IC50 (KYSE-70 cell line [2]) [µM] | other results
O=C(Nc1cccc(F)c1)c1cc(=O)[nH]c2cc(F)ccc12 | > 20 | > 20 | 
O=C(Nc1cc(F)cc(F)c1)c1cc(=O)[nH]c2cc(F)ccc12 | > 20 | > 20 | 
COc1ccc(OC)c(NC(=O)c2cc(=O)[nH]c3cc(Br)ccc23)c1 | > 20 | > 20 | 
O=C(Nc1cccc(F)c1)c1cc(=O)[nH]c2cc(C3CC3)ccc12 | > 20 | > 20 | 
O=C(Nc1cccc(F)c1)c1cc(=O)[nH]c2cc(-c3cccnc3F)ccc12 | 11.6 | > 20 | 
O=C(Nc1cccc(F)c1)c1cc(=O)[nH]c2cc(-c3cccc(F)c3)ccc12 | 10.9 | 12 | 
O=C(Nc1cc(F)cc(F)c1)c1cc(=O)[nH]c2c(O)cccc12 | > 20 | > 20 | 
O=C(Nc1cccc(F)c1)c1cc(=O)n(Cc2ccccc2)c2cc(Br)ccc12 | > 20 | > 20 | 
O=C(Nc1cccc(F)c1)c1cc(=O)[nH]c2cc(Br)ccc12 | 7.3 | 8.9 | inhibition (MIA PaCa-2 [3]): Active; IC50 (OVCAR-8): 5.8 µM; Activity (KYSE-410 [4]): 22.4%; Activity (KYSE-410 [5]): 53.6%; Activity (KYSE-410 [6]): 24%; Activity (KYSE-410 [7]): 61.9%; Activity (KYSE-410 [8]): 13%; IC50 (SK-OV-3): 10.6 µM; inhibition (KYSE-410 [9]): Active; IC50 (MIA PaCa-2 [10]): 7.5 µM; Activity (KYSE-410 [11]): 25.1%
COc1ccccc1NC(=O)c1cc(=O)[nH]c2cc(Br)ccc12 | > 20 | > 20 | 
COc1ccc2c(C(=O)Nc3cc(F)cc(F)c3)cc(=O)[nH]c2c1 | > 20 | > 20 | 
Cc1cc(-c2ccc3c(C(=O)Nc4cccc(F)c4)cc(=O)[nH]c3c2)c(C)cc1F | > 20 | > 20 | 
O=C(Nc1cccc(OC(F)(F)F)c1)c1cc(=O)[nH]c2cc(Br)ccc12 | 14 | > 20 | 
CCN(CC)CCCC(C)Nc1ccnc2cc(Cl)ccc12 (stereo not given) [CHLOROQUINE] |  |  | Activity (KYSE-410 [4]): 11.3%; Activity (KYSE-410 [5]): 64.3%; Activity (KYSE-410 [6]): 24.4%; Activity (KYSE-410 [7]): 65.6%; Activity (KYSE-410 [8]): 13.7%; Activity (KYSE-410 [11]): 20.7%
Nc1ccc(-c2ccc3c(C(=O)Nc4cccc(F)c4)cc(=O)[nH]c3c2)cc1 | > 20 | > 20 | 
Cc1ccc(-c2ccc3c(C(=O)Nc4cccc(F)c4)cc(=O)[nH]c3c2)cc1 | > 20 | > 20 | 
C#Cc1ccc2c(C(=O)Nc3cccc(F)c3)cc(=O)[nH]c2c1 | 9.7 | 9.5 | 
O=C(Nc1ccc(OC(F)(F)F)cc1)c1cc(=O)[nH]c2cc(Br)ccc12 | > 20 | > 20 | 
O=C(Nc1ccc(C(F)(F)F)cc1)c1cc(=O)[nH]c2cc(Br)ccc12 | > 20 | > 20 | 
COc1ccc(-c2ccc3c(C(=O)Nc4cccc(F)c4)cc(=O)[nH]c3c2)cc1 | 18 | > 20 | 
O=C(Nc1cc(F)c(F)c(F)c1)c1cc(=O)[nH]c2cc(Br)ccc12 | > 20 | > 20 | 
O=C(Nc1ccc(Cl)cc1)c1ccnc2cc(Br)ccc12 | > 20 | > 20 | 
O=C(Nc1ccccn1)c1cc(=O)[nH]c2cc(Br)ccc12 | 9.8 | 11 | IC50 (OVCAR-8): > 20 µM; Activity (KYSE-410 [4]): 18.5%; Activity (KYSE-410 [5]): 62.1%; Activity (KYSE-410 [6]): 19.5%; Activity (KYSE-410 [7]): 70.8%; Activity (KYSE-410 [8]): 10.8%; IC50 (SK-OV-3): > 20 µM; IC50 (MIA PaCa-2 [10]): 21.3 µM; Activity (KYSE-410 [11]): 18.5%
O=C(Nc1cccc(F)c1)c1cc(=O)[nH]c2cc(C3=CCOCC3)ccc12 | 12.1 | 10.5 | IC50 (OVCAR-8): 21.8 µM; IC50 (SK-OV-3): 13.3 µM; IC50 (MIA PaCa-2 [10]): 8.8 µM
O=C(Nc1cccc(F)c1)c1cc(=O)[nH]c2cc(-c3ccccc3)ccc12 | > 20 | > 20 | 
O=C(Nc1ccc(F)cc1)c1cc(=O)[nH]c2cc(Br)ccc12 | > 20 | > 20 | 
O=C(Nc1cc(F)cc(F)c1)c1cc(=O)[nH]c2cc(C(F)(F)F)ccc12 | 17.9 | 14.2 | 
CC(C)(C)c1ccc(NC(=O)c2cc(=O)[nH]c3cc(Br)ccc23)cc1 | > 20 | > 20 | inhibition (KYSE-410 [12]): inactive; inhibition (KYSE-70 cell line [13]): inactive
